pIC50: −log10 of the molar value.
Key:
MKN-28 = assay: Cytotoxicity against human MKN28 cells after 72 hrs by SRB assay; format: functional; settings: MKN-28, 72 h
KM12 = assay: Cytotoxicity against human KM12 cells after 72 hrs by SRB assay; format: functional; settings: KM12, 72 h
[1] = Cytotoxicity against human MKN1 cells after 72 hrs by SRB assay; format: functional; settings: MKN-1, 72 h
NCI-H226 = assay: Cytotoxicity against human NCI-H226 cells after 72 hrs by SRB assay; format: functional; settings: NCI-H226, 72 h
SF-539 = assay: Cytotoxicity against human SF539 cells after 72 hrs by SRB assay; format: functional; settings: SF-539, 72 h
DMS-273 = assay: Cytotoxicity against human DMS273 cells after 72 hrs by SRB assay; format: functional; settings: DMS-273, 72 h
OVCAR-3 = assay: Cytotoxicity against human OVCAR3 cells after 72 hrs by SRB assay; format: functional; settings: OVCAR-3, 72 h
NCI-H522 = assay: Cytotoxicity against human NCI-H522 cells after 72 hrs by SRB assay; format: functional; settings: NCI-H522, 72 h
[2] = Cytotoxicity against human RXF631L cells after 72 hrs by SRB assay; format: functional; settings: RXF 631, 72 h
HCC 2998 = assay: Cytotoxicity against human HCC2998 cells after 72 hrs by SRB assay; format: functional; settings: HCC 2998, 72 h
SF-295 = assay: Cytotoxicity against human SF295 cells after 72 hrs by SRB assay; format: functional; settings: SF-295, 72 h
OVCAR-4 = assay: Cytotoxicity against human OVCAR4 cells after 72 hrs by SRB assay; format: functional; settings: OVCAR-4, 72 h
MV4-11 = assay: Antiproliferative activity against human MV4-11 cells after 72 hrs by MTT assay; format: functional, cell-based; settings: MV4-11, 72 h
SF-268 = assay: Cytotoxicity against human SF268 cells after 72 hrs by SRB assay; format: functional; settings: SF-268, 72 h
MKN-7 = assay: Cytotoxicity against human MKN7 cells after 72 hrs by SRB assay; format: functional; settings: MKN-7, 72 h
DMS-114 = assay: Cytotoxicity against human DMS114 cells after 72 hrs by SRB assay; format: functional; settings: DMS-114, 72 h
NCI-H460 = assay: Cytotoxicity against human NCI-H460 cells after 72 hrs by SRB assay; format: functional; settings: NCI-H460, 72 h
A549 = assay: Cytotoxicity against human A549 cells after 72 hrs by SRB assay; format: functional, cell-based; settings: A549, 72 h
How it was run: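 Adherent cells grown at 37 °C and 5% CO2. Seeded at 1×10^4/well 24 h before dosing, then 72 h at 10–0.01 µg/mL final. Fixed with cold 50% TCA, stained with 0.4% SRB, dye extracted in 10 mM Tris, read at 540 nm.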

NCI-H23 = assay: Cytotoxicity against human NCI-H23 cells after 72 hrs by SRB assay; format: functional; settings: NCI-H23, 72 h
SK-OV-3 = assay: Cytotoxicity against human SKOV3 cells after 72 hrs by SRB assay; format: functional; settings: SK-OV-3, 72 h
MCF7 = assay: Cytotoxicity against human MCF7 cells after 72 hrs by SRB assay; format: functional; settings: MCF7, 72 h
OVCAR-8 = assay: Cytotoxicity against human OVCAR8 cells after 72 hrs by SRB assay; format: functional; settings: OVCAR-8, 72 h
OVCAR-5 = assay: Cytotoxicity against human OVCAR5 cells after 72 hrs by SRB assay; format: functional; settings: OVCAR-5, 72 h
St-4 = assay: Cytotoxicity against human St-4 cells after 72 hrs by SRB assay; format: functional; settings: St-4, 72 h
U-251 = assay: Cytotoxicity against human U251 cells after 72 hrs by SRB assay; format: functional; settings: U-251, 72 h
DU-145 = assay: Cytotoxicity against human DU145 cells after 72 hrs by SRB assay; format: functional; settings: DU-145, 72 h
HCT-15 = assay: Cytotoxicity against human HCT15 cells after 72 hrs by SRB assay; format: functional; settings: HCT-15, 72 h
SNB-78 = assay: Cytotoxicity against human SNB78 cells after 72 hrs by SRB assay; format: functional; settings: SNB-78, 72 h
[3] = read-out: LC50 (the source's name)
[4] = read-out: pLC50 (the source's name) (converted)

## COc1ccc(C2O[C@]34CC(c5cccc(Cl)c5)OC(=O)C3=C[C@@]2(C)OO4)cc1 (some centres not stated)
MKN-28
  TGI: 40 µM
MKN-28; read-out: GI50
  GI50: 14 µM
MKN-28; [3]
  CC50: 100 µM
MKN-28; read-out: pGI50 (converted)
  GI50: 11 µM
MKN-28; read-out: pLC50 (converted)
  CC50: > 100 µM
KM12
  TGI: 51 µM
KM12; read-out: GI50
  GI50: 25 µM
KM12; [3]
  CC50: 100 µM
KM12; read-out: pGI50 (converted)
  GI50: 17.8 µM
KM12; [4]
  CC50: 85.1 µM
[1]
  TGI: 17 µM
[1]; read-out: GI50
  GI50: 4.5 µM
[1]; [3]
  CC50: 49 µM
[1]; read-out: pGI50 (converted)
  GI50: 2.09 µM
[1]; [4]
  CC50: 9.12 µM
NCI-H226
  TGI: 48 µM
NCI-H226; read-out: GI50
  GI50: 20 µM
NCI-H226; [3]
  CC50: 100 µM
NCI-H226; read-out: pGI50 (converted)
  GI50: 17.8 µM
NCI-H226; [4]
  CC50: 91.2 µM
SF-539
  TGI: 23 µM
SF-539; read-out: GI50
  GI50: 8.4 µM
SF-539; [3]
  CC50: 55 µM
SF-539; read-out: pGI50 (converted)
  GI50: 2.75 µM
SF-539; [4]
  CC50: 13.5 µM
DMS-273
  TGI: 31 µM
DMS-273; read-out: GI50
  GI50: 14 µM
DMS-273; [3]
  CC50: 69 µM
DMS-273; read-out: pGI50 (converted)
  GI50: 10.2 µM
DMS-273; [4]
  CC50: 74.1 µM
OVCAR-3
  TGI: 10 µM
OVCAR-3; read-out: GI50
  GI50: 3.4 µM
OVCAR-3; [3]
  CC50: 42 µM
OVCAR-3; read-out: pGI50 (converted)
  GI50: 2.45 µM
OVCAR-3; [4]
  CC50: 12.6 µM
NCI-H522
  TGI: 8.6 µM
NCI-H522; read-out: GI50
  GI50: 2.7 µM
NCI-H522; [3]
  CC50: 100 µM
NCI-H522; read-out: pGI50 (converted)
  GI50: 2 µM
NCI-H522; [4]
  CC50: 22.4 µM
[2]
  TGI: 30 µM
[2]; read-out: GI50
  GI50: 16 µM
[2]; [3]
  CC50: 56 µM
[2]; read-out: pGI50 (converted)
  GI50: 16.6 µM
[2]; [4]
  CC50: 58.9 µM
HCC 2998
  TGI: 30 µM
HCC 2998; read-out: GI50
  GI50: 15 µM
HCC 2998; [3]
  CC50: 62 µM
HCC 2998; read-out: pGI50 (converted)
  GI50: 6.31 µM
HCC 2998; [4]
  CC50: 61.7 µM
SF-295
  TGI: 33 µM
SF-295; read-out: GI50
  GI50: 18 µM
SF-295; [3]
  CC50: 62 µM
SF-295; read-out: pGI50 (converted)
  GI50: 18.2 µM
SF-295; [4]
  CC50: 60.3 µM
OVCAR-4
  TGI: 24 µM
OVCAR-4; read-out: GI50
  GI50: 9.2 µM
OVCAR-4; [3]
  CC50: 59 µM
OVCAR-4; read-out: pGI50 (converted)
  GI50: 1.55 µM
OVCAR-4; [4]
  CC50: 41.7 µM
MV4-11
  pIC50: 6.26
SF-268
  TGI: 41 µM
SF-268; read-out: GI50
  GI50: 18 µM
SF-268; [3]
  CC50: 94 µM
SF-268; read-out: pGI50 (converted)
  GI50: 13.8 µM
SF-268; [4]
  CC50: 91.2 µM
MKN-7
  TGI: 31 µM
MKN-7; read-out: GI50
  GI50: 10 µM
MKN-7; [3]
  CC50: 97 µM
MKN-7; read-out: pGI50 (converted)
  GI50: 3.47 µM
MKN-7; [4]
  CC50: 89.1 µM
DMS-114
  TGI: 36 µM
DMS-114; read-out: GI50
  GI50: 14 µM
DMS-114; [3]
  CC50: 92 µM
DMS-114; read-out: pGI50 (converted)
  GI50: 4.47 µM
DMS-114; [4]
  CC50: 95.5 µM
NCI-H460
  TGI: 38 µM
NCI-H460; read-out: GI50
  GI50: 19 µM
NCI-H460; [3]
  CC50: 77 µM
NCI-H460; read-out: pGI50 (converted)
  GI50: 20 µM
NCI-H460; [4]
  CC50: 81.3 µM
A549
  pIC50: 4.99
  TGI: 38 µM
A549; read-out: GI50
  GI50: 18 µM
A549; [3]
  CC50: 78 µM
A549; read-out: pGI50 (converted)
  GI50: 17.8 µM
A549; [4]
  CC50: 77.6 µM
NCI-H23
  TGI: 40 µM
NCI-H23; read-out: GI50
  GI50: 18 µM
NCI-H23; [3]
  CC50: 93 µM
NCI-H23; read-out: pGI50 (converted)
  GI50: 16.6 µM
NCI-H23; [4]
  CC50: 79.4 µM
SK-OV-3
  TGI: 29 µM
SK-OV-3; read-out: GI50
  GI50: 16 µM
SK-OV-3; [3]
  CC50: 54 µM
SK-OV-3; read-out: pGI50 (converted)
  GI50: 19.1 µM
SK-OV-3; [4]
  CC50: 58.9 µM
MCF7
  TGI: 27 µM
MCF7; read-out: GI50
  GI50: 11 µM
MCF7; [3]
  CC50: 69 µM
MCF7; read-out: pGI50 (converted)
  GI50: 10 µM
MCF7; [4]
  CC50: 87.1 µM
OVCAR-8
  TGI: 41 µM
OVCAR-8; read-out: GI50
  GI50: 12 µM
OVCAR-8; [3]
  CC50: 100 µM
OVCAR-8; read-out: pGI50 (converted)
  GI50: 9.33 µM
OVCAR-8; read-out: pLC50 (converted)
  CC50: > 100 µM
OVCAR-5
  TGI: 17 µM
OVCAR-5; read-out: GI50
  GI50: 5.3 µM
OVCAR-5; [3]
  CC50: 42 µM
OVCAR-5; read-out: pGI50 (converted)
  GI50: 2.75 µM
OVCAR-5; [4]
  CC50: 26.3 µM
St-4
  TGI: 47 µM
St-4; read-out: GI50
  GI50: 19 µM
St-4; [3]
  CC50: 100 µM
St-4; read-out: pGI50 (converted)
  GI50: 17.8 µM
St-4; read-out: pLC50 (converted)
  CC50: > 100 µM
U-251
  TGI: 36 µM
U-251; read-out: GI50
  GI50: 18 µM
U-251; [3]
  CC50: 73 µM
U-251; read-out: pGI50 (converted)
  GI50: 15.8 µM
U-251; [4]
  CC50: 69.2 µM
DU-145
  TGI: 29 µM
DU-145; read-out: GI50
  GI50: 15 µM
DU-145; [3]
  CC50: 54 µM
DU-145; read-out: pGI50 (converted)
  GI50: 16.6 µM
DU-145; [4]
  CC50: 56.2 µM
HCT-15
  TGI: 24 µM
HCT-15; read-out: GI50
  GI50: 4.4 µM
HCT-15; [3]
  CC50: 100 µM
HCT-15; read-out: pGI50 (converted)
  GI50: 3.72 µM
HCT-15; read-out: pLC50 (converted)
  CC50: > 100 µM
SNB-78
  TGI: 34 µM
SNB-78; read-out: GI50
  GI50: 14 µM
SNB-78; [3]
  CC50: 84 µM
SNB-78; read-out: pGI50 (converted)
  GI50: 12.6 µM
SNB-78; [4]
  CC50: 91.2 µM

Reference: ChEMBL document CHEMBL2434891, “Design, synthesis, and in vitro cancer cell growth inhibition evaluation and antimalarial testing of trioxanes installed in cyclic 2-enoate substructures” (Eur J Med Chem, 2013)
